Source: the EternaBench riboswitch data

Test system: MS2 coat protein
Experiment: apparent Kd, MS2 coat protein; higher = weaker binding; RNA-MaP array; FMN 200 µM where present
How it was run: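 The titrant was SNAP-549-labelled MS2 coat protein, run from 0.7 or 1.5 nM in doubling steps to 3 µM. It was applied to designs transcribed by stalled E. coli RNA polymerase on Illumina sequencing-chip clusters, without ligand first and then with constant ligand, in 100 mM Tris-HCl pH 7.5, 80 mM KCl, 4 mM MgCl2, BSA, DTT, yeast tRNA and Tween-20. The apparent Kd is the median of filtered per-cluster binding-curve fits, with green signal normalised to red-channel RNA signal and control-cluster median Fmax.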

[1] = designed as: OFF switch for flavin mononucleotide, no ligand
[2] = ligand present: flavin mononucleotide, designed as: OFF switch for flavin mononucleotide
[3] = designed as: ON switch for flavin mononucleotide, no ligand
[4] = ligand present: flavin mononucleotide, designed as: ON switch for flavin mononucleotide

Sequence	apparent Kd [1]	apparent Kd [2]	apparent Kd [3]	apparent Kd [4]
AAGUAGUGUGUGAGGAUAUUGGUGGAAUGACAUAUUAAGAAGGCACAUGAGGAUCACCCAUGUGGGAUGUCACG	12.6 nM	12.6 nM	–	–
CGCUUUGUACAUGAGGAUCACCCAUGUUAAUAUGUGGUAGUCAGAAGGCAUUGUUUGAGAUAUUAUGAGGAUAUGAUUAGUCUG	–	–	73.2 nM	43.6 nM
CGGCGCUGUCGAGAGGAUAUGCGGUGAUGGACAUGAGGAUCACCCAUGUUAGCGAUAGCAUUACGGUAGAAGGCUCUAUAGUUGC	–	–	362 nM	93.2 nM
ACAUGAGGAUCUCCCAUGUAAAAUUAGGAUAUAUGACUGCACAUGAGGAUCACCCAUGUUCUACCGUAGAAGGGAUAAAUAAUU	–	–	516 nM	427 nM
AAAUAAAGGACUGAGGAUAUACCACAUGAAACAUGAGGAUCACCCAUGUAAUAAUACAAAGGGUGGUAGAAGGUAGUCCACAAACA	–	–	34.9 nM	16.8 nM
CCGCAAAAGCAGGAUAUCGUAUCGGAAACGAUACGAGAAGGGUUUACAUGAGGAUCACCCAUGUUCCUUAGCGG	29.1 nM	38 nM	–	–
CUUAAGCUGGCAAGGGCUGGUGAAGAGGAUAUACAUGCUAAGCGAACCACAUGAGGAUCACCCAUGUAGAAGGCUUCCCAGAAA	159 nM	111 nM	–	–
AUUUUAAUGUCAGGAUAUAUUAGUUUAUAUAUAGUAGAAGGGAUAAUUAUACUCAUGUACAUGAGGAUCACCCAUGUUAAAUAA	–	–	216 nM	79.1 nM
AUUUAUGGCCAGAAGGACAUGAGGAUCACCCAUGUAGGAUAUGGACGAUUUUGCUCGGCGGUUUGUUUAGGAAGCACCGGUGAU	–	–	21.5 nM	7.6 nM
UUGGCAUCGUAGAAGGGUGACAUGAGGAUCACCCAUGUGACGAUAUUUCUCGAGAUAUGUCGUCCACAGGAUAUACGAGCGAAC	–	–	72.3 nM	42.4 nM
GUCUCGAUGUAAGGAUAUGCAGUGGAUAACACUGCAGAAGGUACAUGAGGAUCACCCAUGUAACUCUAAUAAUAAUAACGAGAC	13.1 nM	17.3 nM	–	–
ACCAAUGGAGGAUAUACAUGAGGAUCACCCAUGUUUAUCCUACAUAGGUGAAAAAUAUGUAGAAGGCCAUUGGA	17 nM	20.5 nM	–	–
AAAAAACAUGAGGAUCACCCAUGUGAGGAUAUCAAAUAAAGGCACAUGAGAAGGCAUAUGAGAAGGCACAUGAA	99.3 nM	156 nM	–	–
UCGUCGCUAGGAGGAUAUACAUGAUCUCACACAUGUACCGCUCACGCCACAUGAGGAUCACCCAUGUAGAAGGCCUAGAGAGGU	26.5 nM	56.4 nM	–	–
GGGUACAUCGGAGGAUAUCAUGUAAAUACAUGAGGAUCACCCAUGUCGAUGGAGACAUCGCAGAUUGAGAAGGCCGAUGUACCG	–	–	28 nM	5.26 nM
GUCAGCUCGUGAGGAUAUACAACACUGCUUCGGCAGUAUAUUAAGAUCACAUGAGGAUCACCCAUGUAGAAGGCACGAGCUGAU	15 nM	284 nM	–	–
UCGCUGCGAGGAUAUACAUGAGGAUCACCCAUGUACGGGUCCGGGUCUUCGUCCAUUGGUAGAAGGCGCAGUGA	23.1 nM	204 nM	–	–
AGUCAUGUCCGAGGAUAUGAUGCCGGUUUCUGCAAGCCAACGCGCCCGGCCUCAGAAGGCGGACAUGAGGAUCACCCAUGUAUC	64.9 nM	12.2 nM	–	–
UAUAUAUAGUAAGGAUAUGUAAUUAGUUUAUAAACAGAAGGUACUGACAUGAGGAUCACCCAUGUUUUAGUGUGGGCAUGUAGA	87.7 nM	134 nM	–	–
AGCUGGUGACAGCAAGAAAUUUCACAUGAGGAUCACCCAUGUAGAAGGCUGUACGGUUACCGUACAGAGGAUAUACAUAGAAAG	22.4 nM	30.5 nM	–	–
UCCAAACAUGAGGAUCACCCAUGUGAGGAUAUGAUACUAUGUACUUCGGUACAUAGUAUCAGAAGGCACAUCCA	13.6 nM	22.2 nM	–	–
CUUUCGUGAGGAUAUGAAAAUUCGAUCGUGAGAUCGAGGCUACAGAAGGCACAUGAGGAUCACCCAUGUUCCUC	31.5 nM	320 nM	–	–
UCAAAUACUGAGGAUAUAACGACUGAAUCCGCGUUAGAAGGUAGUACAUGAGGAUCACCCAUGUCAACCAGAGG	–	18.7 nM	–	–
GCCAUCGUAUGAGGAUAUGGCACCGAAACGGUGCCAGAAGGCAUGUCAAUAGACAUGAGGAUCACCCAUGUGUUAUCGAUGGCA	–	–	379 nM	36.5 nM
GAUUUAGAGCAGGAUAUCAUAGAAAUGUAUGAAUGAGAAGGGCUCACAUGAGGAUCACCCAUGUGGUCCUAGAU	25.4 nM	240 nM	–	–
GAAUUCGCAUGAGGAUAUGCACUCAUUUCAUGUGCAGAAGGUAUUUCAUUAGACAUGAGGAUCACCCAUGUAUUGGUCAAUAAC	–	–	19.1 nM	16.1 nM
GGAUCGAGUGUGAGGAUAUACCACUGGAUACAGUGGUAGAAGGCACAUGAGGAUCACCCAUGUCCUUACGAUCC	81.4 nM	436 nM	–	–
CACAACCAGGGAGGAUAUACAUGAGGAUCACCCAUGUUCGGCUCCCAUGCAGGAUGCCGUCCCGUGUAGAAGGCCCAGCGAUAG	9.91 nM	32.2 nM	–	–

Sequence	apparent Kd [1]	apparent Kd [2]	apparent Kd [3]	apparent Kd [4]
AAACAGCUAGGAUAUACCCUCCGUGAGACUCCCAAAUCGAAACAUGAGGAUCACCCAUGUAGAAGGAGCUGACG	13.4 nM	12.2 nM	–	–
UCGGGCGUAGGAUAUGCUAUCACGGACAUGAGGAUCACCCAUGUCAGAUGUCCGGGCGAGGCAGAAGGGCGGUUUU	74.1 nM	120 nM	–	–
AAUAAACUCACAGGAUAUAGCAGAGGUCGCGUAAACUUACAGGCGACUAUGCUAGAAGGGUGACCACAUGAGGAUCACCCAUGU	–	–	836 nM	161 nM
UAUCAAUUUAUGGGAUUAGAUUAUGAGGAUAUCAUUUUUUUAUACAUGAGGAUCACCCAUGUUUCUGAGAAGGCAUAAUUAAUA	–	–	16.9 nM	6.29 nM
UGCGGAUAUCGAGGAUAUGCGACGGGUUCUCACAUGAGGAUCACCCAUGUCCGCGGGCCUCAAAAGCAGAAGGCGAGUUCGGUU	–	–	376 nM	10.6 nM
AGCUGGUGACAGCAUCCAUCAAAACAUGAGGAUCACCCAUGUAGAAGGCUGUACGGUUACCGUACAGAGGAUAUACAUAGAUGG	10.4 nM	14.9 nM	–	–
GAUCAACAUGAGGAUCACCCAUGUGAGGAUAUGUAUCAUAGAUCUUCGGAUCUAUGAUACAGAAGGCAUGUGAA	76.1 nM	101 nM	–	–
UUAUUAUAUGUAGGAUAUGCGUAUUAUUAUUAUGCAGAAGGACAUGAGGAUCACCCAUGUAUAUUAUUAUUAUAUAUUAUAUAU	29 nM	66.9 nM	–	–
UGGUGUGAAGGAUAUACAUGAGGAUCACCCAUGUAUGAGGUGUGUGUUGAGGUGGAGGGUAGAAGGUCAGGUGG	30.1 nM	30.6 nM	–	–
UUCAGCGAUCAAGGAUAUCUAUAAACAUGAGGACAUGAGGAUCACCCAUGUUGAUCACCCAUGUAGGAGAAGGUGAACAUGAGG	–	–	81.8 nM	29.8 nM
UCGGCCCAAGCACAUGAGGAUCACCCAUGUACCACGGCCACCAGAAGGGCAGGGAAGAGGGAUCUGCAGGAUAUGGGCACUAGC	–	–	14.4 nM	9.6 nM
CCGGCUUAGUAGGAUAUAGGAGUCGAUAGACACCUAGAAGGACUAACAUGAGGAUCACCCAUGUGUCCUACCGG	14.3 nM	29.3 nM	–	–
UCCGUGGCAUCUCGCGCAUGUCUACAUGAGGAUCACCCAUGUCAGGAUAUACGGAAUGUCGUUCCGUAGAAGGGACAAGGGCUG	243 nM	116 nM	–	–
GCCGGCUAAUGAGGAUAUGGCACCUUAUUGGUGCCAGAAGGCAUGUCAAUUGACAUGAGGAUCACCCAUGUAUUAUAGUUGGCG	–	–	422 nM	115 nM
UACAGCUUGACAGGAUAUACAUGACUGCGAAAGCAGUCUAUCUUAAUAACAUGAGGAUCACCCAUGUAGAAGGGUCGAGCUGUA	17.6 nM	27 nM	–	–
CUUAUGUGAGGAUAUGUACAGAAAAAACUGGGUGUAACUGUACAGAAGGCACAUGAGGAUCACCCAUGUGUAUU	98.5 nM	34.1 nM	–	–
AAAAAACAUGAGGAUCACCCAUGUCAGGAUAUCGUUGAAAAAAAAAAAAAAAAAAAAGCGAGAAGGGACACGAA	72.6 nM	68.2 nM	–	–
GAAUAGGCAGGAUAUACAUGAGGAUCACCCAUGUGCUUGCGAUAGGCACGUGAACAACGUAGAAGGGCCUUAAC	33.2 nM	149 nM	–	–
AAAACAUGAGGAUCACCCAUGUUUAGAUCGGUCGAUAGAAGUGAGGAUAUACUAAGUUAAGGCUGGUAGAAGGCACUGGGUACA	–	–	26.9 nM	27.5 nM
UCAAUCACUGGAGGAUAUGUACUAAUUUGCGGUUCCUCGAUAUCUCACAUGAGGAUCACCCAUGUACAGAAGGCUAGUCGGAAA	783 nM	99.7 nM	–	–
AGUUAUUCAGGAUAUGGUGUGUUAUACAUGAGGAUCACCCAUGUGGGUCCUGGUUAGGCCUCAGAAGGGAAUGUUA	703 nM	534 nM	–	–
ACCGGGUGUCACGUAUUACCGACAUGAGGAUCACCCAUGUAGGAGGAUAUGCAGACCGACAUAAAGCAGAAGGCCUACGUUUUC	6.72 nM	35.8 nM	–	–
UGGUACUAGGGAGGAUAUGGGAAGAUACAUGAGGAUCACCCAUGUUUAAGAAUGCCGAGAGGCAACUAGAAGGGCCUAGUACCU	–	–	804 nM	280 nM
ACAUGAGGAUCACCCAUGUGAUGAUCUUCCAUGUCAUAUUUCAGAAGGCUCGCAUGUUUAAUGAGAGAGGAUAUGGAAUAUGCG	701 nM	386 nM	–	–
GUUUUCGCAUGAGGAUAUGCUCGCAUUUCUAGAGCAGAAGGUAUGUCUAUAGACAUGAGGAUCACCCAUGUAUUUAACUUUGAA	–	–	186 nM	34.4 nM
UACUACGCAGGAUAUACAUGAGGAUCACCCAUGUGUCUGCGAUAGGCACGUGAUAUCCGUAGAAGGGUGUAGAU	30.4 nM	79.5 nM	–	–
GACUGCUGAGGAUAUACAUGAGGAUCACCCAUGUGCUUCAGCUAGGAGACUAGCAUUGGUAGAAGGUAGUAGUC	11.1 nM	16.1 nM	–	–
